Activity calls are given as the source filed them. The rule behind the calls is not given here.
Legend:
K562 = experiment: Antiproliferative activity against human K562 cells after 72 hrs by fluorescence spectroscopy; type: cell-based; details: K562, 72 h
Procedure, shortened: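 K562 cells at 1 × 10^4 cells/100 μL exposed to compounds for 72 h. Fluorescent viability reagent added for the final 2 h, then fluorescence read. Viability expressed as percent of untreated cells after subtracting a media-only blank.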

[1] = biological target: Butyrophilin subfamily 3 member A1 (Homo sapiens) (UniProt O00481); experiment: Activation of BTN3A1 in human Vgamma9Vdelta2 T cells assessed as induction of interleukin 2 stimulated cell proliferation by measuring increase in gammadelta T cell receptor positive cells at 0.1 uM treated for 72 hrs measured on day 11 post last treatment by flow cytometry
Procedure, shortened: (§1)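 Human peripheral blood mononuclear cells exposed to compound for 72 h together with interleukin 2, then grown for 11 days. CD3+/γδ TCR+ cells were scored by flow cytometry. […] Negative controls were cells with or without interleukin 2 and no compound. Bars show mean and SD, n=3, with ANOVA and Tukey post-hoc test.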

[2] = Toxicity in human Vgamma9/Vdelta2 T cells treated for 72 hrs measured on day 11 post last treatment by flow cytometry; type: cell-based, Vgamma9/Vdelta2 T cell
Procedure, shortened: (§2)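 Human peripheral blood mononuclear cells were treated with compound for 72 h, cultured to day 11, and Vγ9Vδ2 (CD3+/γδ TCR+) cells were assessed by flow cytometry over a dose-response range. Interleukin 2 and untreated controls were included. Runs were done at least three independent times using cells from at least 2 donors.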

[3] = biological target: Butyrophilin subfamily 3 member A1 (Homo sapiens) (UniProt O00481); experiment: Activation of BTN3A1 in human Vgamma9Vdelta2 T cells assessed as induction of interleukin 2 stimulated cell proliferation by measuring increase in CD3 positive cells at 0.1 uM treated for 72 hrs measured on day 11 post last treatment by flow cytometry; type: cell-based; procedure, shortened: as §1
[4] = biological target: Butyrophilin subfamily 3 member A1 (Homo sapiens) (UniProt O00481); experiment: Potency index, ratio of HMBPP EC50 to compound EC50 for BTN3A1 in human Vgamma9Vdelta2 T cells
[5] = Selectivity index, ratio of IC50 for human Vgamma9Vdelta2 T cells to EC50 for BTN3A1 in human Vgamma9Vdelta2 T cells; type: functional
[6] = Safety index, ratio of HMBPP IC50 to compound IC50 for human K562 cells; type: ADME, cell-based; details: read-out: Ratio IC50
Procedure, shortened: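 Direct K562 toxicity: 1 × 10^4 cells/100 μL exposed to compounds for 72 h, with cell quantibluo reagent added for the final 2 h and a fluorescence read-out. Viable cells were expressed as % of untreated control after subtracting a media-only blank, giving an IC50. The fold value divides the reference IC50 by the test IC50.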

[7] = biological target: Butyrophilin subfamily 3 member A1 (Homo sapiens) (UniProt O00481); experiment: Inhibition of HMBPP binding to recombinant C-terminal His-tagged BTN3A1 intracellular domain (unknown origin) expressed in BL21(DE) assessed as change in entropy of HMBPP binding at 10-fold higher dose of compound by isothermal titration calorimetry (reference value: 19 kJ/mol); type: cell-based
[8] = biological target: Butyrophilin subfamily 3 member A1 (Homo sapiens) (UniProt O00481); experiment: Inhibition of HMBPP binding to recombinant C-terminal His-tagged BTN3A1 intracellular domain (unknown origin) expressed in BL21(DE) assessed as change in entropy of HMBPP binding at 100-fold molar excess of compound by isothermal titration calorimetry (reference value: 19 kJ/mol); type: cell-based
[9] = biological target: Butyrophilin subfamily 3 member A1 (Homo sapiens) (UniProt O00481); experiment: Inhibition of HMBPP binding to recombinant C-terminal His-tagged BTN3A1 intracellular domain (unknown origin) expressed in BL21(DE) by isothermal titration calorimetry
[10] = biological target: Butyrophilin subfamily 3 member A1 (Homo sapiens) (UniProt O00481); experiment: Binding affinity to recombinant C-terminal His-tagged BTN3A1 intracellular domain (unknown origin) expressed in BL21(DE) assessed as change in entropy at 688 uM by isothermal titration calorimetry
Procedure, shortened: (§3)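 Purified full BTN3A1 intracellular domain at 43 μM titrated with compound at 300–860 μM by isothermal titration calorimetry. Three independent titrations per compound.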

[11] = biological target: Butyrophilin subfamily 3 member A1 (Homo sapiens) (UniProt O00481); experiment: Binding affinity to recombinant C-terminal His-tagged BTN3A1 intracellular domain (unknown origin) expressed in BL21(DE) assessed as change in entropy at 480 uM by isothermal titration calorimetry; procedure, shortened: as §3
[12] = biological target: Butyrophilin subfamily 3 member A1 (Homo sapiens) (UniProt O00481); experiment: Binding affinity to recombinant C-terminal His-tagged BTN3A1 intracellular domain (unknown origin) expressed in BL21(DE) assessed as change in entropy at 240 uM by isothermal titration calorimetry
[13] = Toxicity in human Vgamma9/Vdelta2 T cells at >= 10 uM treated for 72 hrs measured on day 11 post last treatment by flow cytometry; type: cell-based; details: vgamma9/vdelta2 t cell; procedure, shortened: as §2
[14] = biological target: Butyrophilin subfamily 3 member A1 (Homo sapiens) (UniProt O00481); experiment: Binding affinity to recombinant C-terminal His-tagged BTN3A1 intracellular domain (unknown origin) expressed in BL21(DE) at […] by isothermal titration calorimetry
Procedure, shortened: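 Full intracellular domain of BTN3A1 was purified as previously described. Protein was at 43 μM and titrant compound at 300–860 μM. Three independent titrations were run per compound.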

Chain of Butyrophilin subfamily 3 member A1 (Homo sapiens) (O00481 30-513 limits assumed): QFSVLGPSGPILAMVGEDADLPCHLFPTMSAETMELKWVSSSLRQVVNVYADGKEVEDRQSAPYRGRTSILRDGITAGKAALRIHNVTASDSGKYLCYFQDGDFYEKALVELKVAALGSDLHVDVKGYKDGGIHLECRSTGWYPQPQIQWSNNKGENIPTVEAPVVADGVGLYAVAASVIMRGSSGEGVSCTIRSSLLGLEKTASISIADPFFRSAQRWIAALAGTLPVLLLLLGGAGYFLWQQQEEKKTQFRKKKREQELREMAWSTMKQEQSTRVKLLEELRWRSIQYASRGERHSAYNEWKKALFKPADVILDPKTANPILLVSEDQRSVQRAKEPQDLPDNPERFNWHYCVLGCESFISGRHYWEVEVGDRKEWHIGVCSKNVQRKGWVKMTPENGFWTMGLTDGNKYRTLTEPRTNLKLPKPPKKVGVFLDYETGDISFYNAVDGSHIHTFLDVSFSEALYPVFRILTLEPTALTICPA

For `C/C(=C\COP(=O)(O)OP(=O)(O)O)CO`, the IC50 (K562) was over 100 µM, the Activity [1] was “Active” and the IC50 at 72 h [2] was 0.5 µM. The Activity [3] was “Active”.
In the case of `C/C(=C\CCP(=O)(OCOC(=O)C(C)(C)C)OCOC(=O)C(C)(C)C)CO`, the Activity [1] is reported as “Active”, the IC50 at 72 h [2] is reported as 0.6 µM and the Activity [3] is reported as “Active”. The Ratio EC50 [4] was 0.094 and the “Ratio IC50/EC50” value [5] was 110.
`CC(C)=CCCP(=O)(CP(=O)(OCOC(=O)C(C)(C)C)OCOC(=O)C(C)(C)C)OCOC(=O)C(C)(C)C` (configuration not stated) gave an IC50 (K562) of 9.7 µM, a selectivity ratio [6] of over 10 and an IC50 at 72 h [2] of over 100 µM.
Compound `CC(C)=CCCP(=O)(O)CP(=O)(O)O` has an IC50 (K562) of over 100 µM, an IC50 at 72 h [2] of over 100 µM and a TdeltaS [7] of -1.1 kcal/mol. The TdeltaS [8] was 6.69 kcal/mol and the inhibition [9] was “Dose-dependent effect”.
For `C/C(=C\CCP(=O)(O)CP(=O)(O)O)CO`, the IC50 (K562) was over 100 µM, the TdeltaS [10] was -12.1 kcal/mol and the TdeltaS [11] was -13.2 kcal/mol. It also gave a TdeltaS [12] of -12 kcal/mol and an IC50 at 72 h [2] of over 100 µM.
In the case of `COP(=O)(CC/C=C(\C)CO)CP(=O)(OC)OC` (configuration not stated), the IC50 (K562) is reported as over 100 µM and the IC50 at 72 h [2] is reported as over 100 µM.
In the case of `C/C(=C\CCP(=O)(CP(=O)(OCOC(=O)C(C)(C)C)OCOC(=O)C(C)(C)C)OCOC(=O)C(C)(C)C)CO` (configuration not stated), the Activity [1] is reported as “Active”, the Activity [13] is reported as “Toxic” and the selectivity ratio [6] is reported as over 29. The Activity [14] was “inactive”, the IC50 at 72 h [2] was 3.5 µM and the Activity [3] was “Active”. The “Ratio IC50/EC50” value [5] was 85.
Work on `C/C(=C\CCP(=O)(O)O)CO` yielded a Ratio EC50 [4] of 0.00013.

Source: ChEMBL document CHEMBL4007426, “Phosphinophosphonates and Their Tris-pivaloyloxymethyl Prodrugs Reveal a Negatively Cooperative Butyrophilin Activation Mechanism” (J Med Chem, 2017)
